Each block holds one compound with its values, some of them ahead of it.
Experiments:
[1] = biological target: T1, Prostaglandin E synthase (Homo sapiens) (UniProt O14684); experiment: Inhibition of mPGES-1 derived from IL1beta and TNFalpha stimulated human HeLa cells microsomal fraction using PGH2 as substrate at 1 uM preincubated for 30 mins prior to substrate addition measured after 1 min by LC-MS/MS analysis relative to control
T1 sequence (whole entry): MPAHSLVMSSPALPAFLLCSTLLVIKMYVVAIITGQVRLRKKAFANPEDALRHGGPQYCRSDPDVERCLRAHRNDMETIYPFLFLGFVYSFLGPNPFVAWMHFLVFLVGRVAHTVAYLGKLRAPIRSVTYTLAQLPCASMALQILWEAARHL
Summary of the method: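 Microsomes were pelleted by ultracentrifugation and resuspended in buffer with 2.5 mM GSH; protein was measured by Bradford. PGE₂ was read by LC-MS/MS after solid-phase extraction with deuterated standards; n ≥ 3.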

[2] = biological target: T2, Prostaglandin E synthase (Mus musculus) (UniProt Q9JM51); experiment: Inhibition of mPGES-1 derived from LPS stimulated mouse RAW264.7 cells microsomal fraction using PGH2 as substrate at 5 uM preincubated for 30 mins prior to substrate addition measured after 1 min by LC-MS/MS analysis relative to control
T2 sequence (whole entry): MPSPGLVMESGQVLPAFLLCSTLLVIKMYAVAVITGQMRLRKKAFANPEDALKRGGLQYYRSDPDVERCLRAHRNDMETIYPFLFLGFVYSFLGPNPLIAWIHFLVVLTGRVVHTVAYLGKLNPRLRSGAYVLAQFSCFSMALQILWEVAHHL
Summary of the method: (§1)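 Microsomes came from RAW 264.7 cells stimulated with LPS for 16 h. They were prepared by sonication and ultracentrifugation in 0.1 M potassium phosphate, pH 7.4, with GSH and protease inhibitors, and resuspended with 2.5 mM GSH; protein was measured by Bradford. Compound was tested at the stated final concentration. PGE₂ was quantified by LC-MS/MS after solid-phase extraction with PGE₂-d₄/PGD₂-d₄ standards; SEM, n ≥ 3.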

[3] = biological target: T2, Prostaglandin E synthase (Mus musculus); experiment: Inhibition of mPGES-1 derived from LPS stimulated mouse NIH3T3 cells microsomal fraction using PGH2 as substrate at 5 uM preincubated for 30 mins prior to substrate addition measured after 1 min by LC-MS/MS analysis relative to control
[4] = biological target: T2, Prostaglandin E synthase (Mus musculus); experiment: Inhibition of mPGES-1 derived from LPS stimulated mouse RAW264.7 cells microsomal fraction using PGH2 as substrate at 1 uM preincubated for 30 mins prior to substrate addition measured after 1 min by LC-MS/MS analysis relative to control; summary of the method: as §1
[5] = biological target: T2, Prostaglandin E synthase (Mus musculus); experiment: Inhibition of mPGES-1 derived from LPS stimulated mouse NIH3T3 cells microsomal fraction using PGH2 as substrate at 1 uM preincubated for 30 mins prior to substrate addition measured after 1 min by LC-MS/MS analysis relative to control
[6] = biological target: T3, Prostaglandin G/H synthase 1 (Ovis aries) (UniProt P05979); experiment: Inhibition of ovine COX1-mediated PGE2 synthesis using PGH2 as substrate at 1 uM by LC-MS/MS analysis relative to control
T3 sequence (whole entry): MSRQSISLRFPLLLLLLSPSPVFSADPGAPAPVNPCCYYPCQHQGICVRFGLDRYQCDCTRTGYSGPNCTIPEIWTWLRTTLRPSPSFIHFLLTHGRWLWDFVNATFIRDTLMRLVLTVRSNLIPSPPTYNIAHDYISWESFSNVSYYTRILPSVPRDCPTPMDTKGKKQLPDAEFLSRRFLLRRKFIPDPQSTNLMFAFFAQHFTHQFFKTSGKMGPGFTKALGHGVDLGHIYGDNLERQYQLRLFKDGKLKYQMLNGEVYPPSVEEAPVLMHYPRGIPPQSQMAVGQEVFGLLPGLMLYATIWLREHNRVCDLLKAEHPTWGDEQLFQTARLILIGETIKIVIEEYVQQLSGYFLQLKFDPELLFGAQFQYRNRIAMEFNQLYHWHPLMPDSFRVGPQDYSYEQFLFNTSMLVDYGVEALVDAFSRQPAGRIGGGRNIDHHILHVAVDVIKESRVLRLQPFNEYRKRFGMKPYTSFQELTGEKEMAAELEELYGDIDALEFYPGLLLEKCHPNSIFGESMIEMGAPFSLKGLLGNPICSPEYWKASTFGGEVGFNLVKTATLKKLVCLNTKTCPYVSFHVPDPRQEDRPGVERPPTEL
Summary of the method: (§2)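 Direct enzyme test with a COX inhibitor screening kit, run per the kit protocol: COX-1 was ovine, COX-2 human recombinant. […] Prostaglandins were quantified by LC-MS/MS after solid-phase extraction. Mean of n ≥ 3.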

[7] = biological target: T4, Prostaglandin G/H synthase 2 (Homo sapiens) (UniProt P35354); experiment: Inhibition of human recombinant COX2-mediated PGE2 synthesis using PGH2 as substrate at 1 uM by LC-MS/MS analysis relative to control; summary of the method: as §2
T4 sequence (whole entry): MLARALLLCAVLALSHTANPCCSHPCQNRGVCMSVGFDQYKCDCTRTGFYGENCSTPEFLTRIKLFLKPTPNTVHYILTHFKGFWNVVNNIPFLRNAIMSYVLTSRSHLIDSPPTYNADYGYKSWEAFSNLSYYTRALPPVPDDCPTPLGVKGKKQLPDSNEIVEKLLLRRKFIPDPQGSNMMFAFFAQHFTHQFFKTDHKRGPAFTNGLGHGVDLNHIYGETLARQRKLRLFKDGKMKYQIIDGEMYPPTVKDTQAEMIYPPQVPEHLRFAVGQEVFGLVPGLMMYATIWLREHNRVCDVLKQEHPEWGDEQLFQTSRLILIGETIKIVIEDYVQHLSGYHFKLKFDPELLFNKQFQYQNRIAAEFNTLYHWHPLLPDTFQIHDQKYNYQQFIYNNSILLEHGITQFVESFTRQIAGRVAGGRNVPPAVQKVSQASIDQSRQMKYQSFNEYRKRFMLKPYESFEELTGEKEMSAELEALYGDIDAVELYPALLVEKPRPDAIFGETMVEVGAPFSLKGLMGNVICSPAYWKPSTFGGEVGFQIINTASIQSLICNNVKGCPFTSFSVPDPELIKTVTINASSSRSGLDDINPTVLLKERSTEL

[8] = tested on: HeLa; experiment: Cytotoxicity against IL1beta and TNFalpha-stimulated human HeLa cells at 1 to 10 uM after 24 hrs by WST1 assay; type: cell-based
Summary of the method: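 HeLa cells were seeded at 3 × 10³ per well and grown 24 h at 37 °C. They were then stimulated with IL-1β (1 ng/mL) + TNFα (5 ng/mL) while treated with compound at 1, 10 or 100 μM, or DMSO, for 24 h. WST-1 was added for 90–150 min and absorbance read at 450 nm against 620 nm. Viability is percent of DMSO control, SEM, n ≥ 3.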

[9] = biological target: T1, Prostaglandin E synthase (Homo sapiens); experiment: Inhibition of mPGES-1 in IL1beta and TNFalpha-stimulated human HeLa cells assessed as PGE2 level after 24 hrs by LC-MS/MS analysis; type: cell-based
Summary of the method: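 HeLa cells (2 × 10⁴) were grown 24 h at 37 °C. The medium was then replaced with IL-1β (1 ng/mL) + TNFα (5 ng/mL), or PBS for unstimulated controls, together with compound at 1, 10 or 100 μM, or DMSO, for 24 h at 37 °C. Supernatant PGE₂ was quantified by LC-MS/MS after solid-phase extraction with deuterated standards. Inhibition is percent of DMSO control corrected for unstimulated background, SEM, n ≥ 3.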

[10] = biological target: T5, Prostaglandin E synthase (Homo sapiens, UniProt O14684); experiment: Inhibition of human recombinant mPGES-1
T5 sequence (O14684 whole entry): T1 sequence (whole entry)

[11] = Inhibition of rat recombinant mPGES-1

Compound: O=C(Nc1ccc2nc(C3CC3)n(Cc3ccccc3)c(=O)c2c1)c1cccnc1
inhibition [1]: < 0%

Compound: CCCc1nc2ccc(NC(=O)c3cccs3)cc2c(=O)n1Cc1ccc(-c2cccc(Cl)c2)cc1
inhibition [1]: 15.6%

Compound: Cc1ccccc1C(=O)Nc1cc2c(=O)n(Cc3ccccc3)c(C)nc2cc1N1CCCC1
inhibition [1]: 37.1%

Compound: CCCc1nc2ccc(NC(=O)C(C)(C)C)cc2c(=O)n1Cc1ccc(-c2cccc(Cl)c2)cc1
inhibition [1]: 18.8%

Compound: O=C(Nc1ccc(-c2ccc(Cl)c(Cl)c2)cc1)C1=C(O)c2ccccc2S(=O)(=O)N1
IC50 [10]: 16.5 nM
IC50 [11]: 1080 nM

Continued, in another order:

inhibition [1]: < 0%
Compound: O=C1NC(c2ccccc2Cl)Oc2ccccc21 (stereo not drawn)

inhibition [1]: 14.7%
Compound: CCCc1nc2ccc(NC(=O)c3ccc(Cl)cc3)cc2c(=O)n1Cc1ccc(-c2cccc(Cl)c2)cc1

inhibition [2]: 66.2%
inhibition [3]: 62.9%
Compound: CCCCCCC(Sc1nc(Cl)cc(Nc2cccc(C)c2C)n1)C(=O)O (stereo not drawn)

inhibition [1]: 67.2%
inhibition [4]: 3.8%
inhibition [5]: 17.8%
inhibition [6]: < 0%
inhibition [7]: < 0%
inhibition [9]: Dose-dependent effect
Compound: O=C(Nc1ccc2nc(Cc3ccccc3)n(Cc3cccc(Cl)c3)c(=O)c2c1)c1ccccc1Cl
Activity [8]: Non-toxic

inhibition [1]: 15.9%
Compound: CCCc1nc2ccc(NC(=O)C3CC3)cc2c(=O)n1Cc1ccc(-c2cccc(OC)c2)cc1

Reference: ChEMBL document CHEMBL2046422, “Structure-activity relationship of nonacidic quinazolinone inhibitors of human microsomal prostaglandin synthase 1 (mPGES 1)” (J Med Chem, 2012)
